Columns and labels:
[1] = Volume of distribution at steady state in Swiss albino mouse at 1 mg/kg, iv by LCMS/MS analysis; assay type: ADME, organism-based; conditions: in vivo, read-out: Vdss
Summary of the method: (§1)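 Male Swiss Albino mice. Single intravenous dose of 1 mg/kg, or single oral dose of 12.5 or 25 mg/kg. Plasma parameters were derived for each route: CL, Vdss, t1/2, AUClast and C0 after iv; Cmax, Tmax and AUClast after oral. Oral bioavailability F (%) was taken from the oral and iv exposures.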

[2] = AUC (last) in Swiss albino mouse at 25 mg/kg, po by LCMS/MS analysis; assay type: ADME, organism-based; design: dose 25 mg/kg, route oral, time 0 - last; conditions: in vivo; summary of the method: as §1
[3] = Oral bioavailability in Swiss albino mouse at 25 mg/kg by LCMS/MS analysis; assay type: ADME, organism-based; conditions: in vivo; summary of the method: as §1
[4] = Cmax in Swiss albino mouse at 25 mg/kg, po by LCMS/MS analysis; assay type: ADME, organism-based; design: dose 25 mg/kg, route oral; conditions: in vivo; summary of the method: as §1
[5] = AUC (last) in Swiss albino mouse at 1 mg/kg, iv by LCMS/MS analysis; assay type: ADME, organism-based; design: dose 1 mg/kg, time 0 - last, route intravenous; conditions: in vivo; summary of the method: as §1
[6] = Initial plasma concentration in Swiss albino mouse at 1 mg/kg, iv by LCMS/MS analysis; assay type: ADME, organism-based; summary of the method: as §1
[7] = Tmax in Swiss albino mouse at 25 mg/kg, po by LCMS/MS analysis; assay type: ADME, organism-based; conditions: in vivo; summary of the method: as §1
[8] = Half life in Swiss albino mouse at 1 mg/kg, iv by LCMS/MS analysis; assay type: ADME, organism-based; conditions: in vivo; summary of the method: as §1
[9] = Clearance in Swiss albino mouse at 1 mg/kg, iv by LCMS/MS analysis; assay type: ADME, organism-based; conditions: in vivo; summary of the method: as §1
[10] = Metabolic stability in hamster liver microsomes assessed as parent compound remaining at 1 uM after 1 hr by LC-MS/MS analysis; assay type: ADME; conditions: cricetinae, read-out: Stability
[11] = Metabolic stability in hamster liver microsomes assessed as parent compound remaining at 1 uM after 30 mins by LC-MS/MS analysis; assay type: ADME; conditions: cricetinae, read-out: Stability
[12] = Metabolic stability in human liver microsomes assessed as parent compound remaining at 1 uM after 30 mins by LC-MS/MS analysis; assay type: ADME; conditions: read-out: Stability
[13] = Metabolic stability in CD1 mouse liver microsomes assessed as parent compound remaining at 1 uM after 30 mins by LC-MS/MS analysis; assay type: ADME; conditions: read-out: Stability
[14] = Metabolic stability in human liver microsomes assessed as parent compound remaining at 1 uM after 1 hr by LC-MS/MS analysis; assay type: ADME; conditions: read-out: Stability
[15] = Stability in 0.1 M HCl at pH 1 at 20 degC; assay type: physicochemical; conditions: buffer
[16] = Metabolic stability in CD1 mouse liver microsomes assessed as parent compound remaining at 1 uM after 1 hr by LC-MS/MS analysis; assay type: ADME; conditions: read-out: Stability
[17] = Tmax in Swiss albino mouse at 12.5 mg/kg, po by LCMS/MS analysis; assay type: ADME, organism-based; conditions: in vivo; summary of the method: as §1
[18] = Cmax in Swiss albino mouse at 12.5 mg/kg, po by LCMS/MS analysis; assay type: ADME, organism-based; design: dose 12.5 mg/kg, route oral; conditions: in vivo; summary of the method: as §1
[19] = Oral bioavailability in Swiss albino mouse at 12.5 mg/kg by LCMS/MS analysis; assay type: ADME, organism-based; conditions: in vivo; summary of the method: as §1
[20] = AUC (last) in Swiss albino mouse at 12.5 mg/kg, po by LCMS/MS analysis; assay type: ADME, organism-based; design: dose 12.5 mg/kg, route oral, time 0 - last; conditions: in vivo; summary of the method: as §1

Row | Vd [1] [L/kg] | AUC(0-t) [2] [ng·h/mL] | bioavailability [3] [%] | Cmax [4] [ng/mL] | AUC(0-t) [5] [ng·h/mL] | C0 [6] [ng/mL] | Tmax [7] [h] | half-life [8] [h] | clearance [9] [mL/min/kg] | Structure (SMILES) | further results
1 | 2.2 | 14800 | 52 | 1800 | 1140 | 610 | 1 | 3.2 | 13 | O=[N+]([O-])c1cn2c(n1)OC(COc1ccc(OC(F)(F)F)cc1)C2 (stereo not given) | 
2 |  |  |  |  |  |  |  |  |  | C[C@]1(COc2ccc(N3CCC(Oc4ccc(OC(F)(F)F)cc4)CC3)cc2)Cn2cc([N+](=O)[O-])nc2O1 | remaining at 1 h, 1 µM [10]: 55%
3 | 7.5 | 7580 | 63 | 700 | 480 | 300 | 6 | 3.8 | 28 | CC1(COc2ccc(-c3ccc(F)cc3)cc2)Cn2cc([N+](=O)[O-])nc2O1 (racemic) | remaining at 0.5 h, 1 µM [11]: 42%; remaining at 0.5 h, 1 µM [12]: 88%; remaining at 0.5 h, 1 µM [13]: 57%
4 |  |  |  |  |  |  |  |  |  | CC1(COc2ccc(C(F)(F)F)cn2)Cn2cc([N+](=O)[O-])nc2O1 (racemic) | remaining at 1 h, 1 µM [14]: 84%; Stability [15]: Unstable; remaining at 1 h, 1 µM [16]: 69%
5 |  |  |  |  |  |  |  |  |  | CC1(CNc2ccc(OC(F)(F)F)cc2)Cn2cc([N+](=O)[O-])nc2O1 (stereo not given) | Stability [15]: Unstable
6 |  |  |  |  |  |  |  |  |  | CC1(CN2CCN(c3ccc(F)cc3)CC2)Cn2cc([N+](=O)[O-])nc2O1 (stereo not given) | remaining at 1 h, 1 µM [14]: 49%; remaining at 1 h, 1 µM [16]: 14%
7 | 1.7 | 33500 | 79 | 4100 | 1690 | 880 | 4 | 2.2 | 9.5 | CC1(COc2ccc(OC(F)(F)F)cc2)Cn2cc([N+](=O)[O-])nc2O1 (racemic) | 
8 | 5.7 | 9810 | 18 | 290 | 2130 | 340 | 6 | 11 | 7.6 | CC1(COc2ccc(-c3ccc(OC(F)(F)F)cc3)cc2)Cn2cc([N+](=O)[O-])nc2O1 (stereo not given) | 
9 | 2.6 |  |  |  | 1390 | 360 |  | 2.7 | 11 | C[C@]1(COc2ccc(OC(F)(F)F)cc2)Cn2cc([N+](=O)[O-])nc2O1 | Tmax [17]: 2 h; Cmax [18]: 1300 ng/mL; bioavailability [19]: 91%; AUC(0-t) [20]: 15800 ng·h/mL

— ChEMBL document CHEMBL3784956, “Repositioning Antitubercular 6-Nitro-2,3-dihydroimidazo[2,1-b][1,3]oxazoles for Neglected Tropical Diseases: Structure-Activity Studies on a Preclinical Candidate for Visceral Leishmaniasis” (J Med Chem, 2016)
